Reference: ChEMBL document CHEMBL5370602, “Structure-Based Design of a Lead Compound Derived from Natural Schweinfurthins with Antitumor Properties That Target Oxysterol-Binding Protein” (J Med Chem, 2023)

What was measured:
[1] = Antitumor activity in high alert medicated patient derived human GBM1 cells xenografted in immunodeficient nude mouse model assessed as T/C ratio at 42 mg/kg,po QD for 5 days and measured from 9 to 11 days; conditions: time 5 day
[2] = Toxicity in immunodeficient nude mouse model xenografted with high alert medicated patient derived human GBM1 cells assessed as body weight change at 42 mg/kg,po QD for 5 days; assay type: organism-based; conditions: in vivo, 120 h, time 5 day
Procedure, shortened: (§1)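 Female athymic nude mice bearing subcutaneous GBM1-HAM PDX fragments (20 mm³); treatment began day 11 post-implant at tumour volumes 75-196 mm³, 10 per group. Compound i.p. daily in cyclodextrin vehicle (17 days alone, 27 days in combination); temozolomide 42 mg/kg p.o. daily for 5 days in PBS/glucose/Tween 80. Calliper volumes three times weekly; body weight and clinical signs monitored.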

[3] = Antitumor activity in high alert medicated patient derived human GBM1 cells xenografted in immunodeficient nude mouse model assessed as change in tumor volume at 42 mg/kg,po QD for 5 days and measured after 11 days relative to control; conditions: time 5 day
[4] = Toxicity in immunodeficient nude mouse model xenografted with high alert medicated patient derived human GBM1 cells assessed as clinical symptoms at 42 mg/kg,po QD for 5 days; assay type: organism-based; conditions: in vivo, 120 h, time 5 day
Procedure, shortened: as §1

[5] = Antitumor activity in high alert medicated patient derived human GBM1 cells xenografted in immunodeficient nude mouse model assessed as tumor growth inhibition at 42 mg/kg,po QD for 5 days and measured from 9 to 11 days; conditions: GBM1, 120 h

For `Cn1nnc2c(C(N)=O)ncn2c1=O` [TEMOZOLOMIDE], the T/C [1] was 62.43%, the Activity [2] was “Non-Toxic” and the Activity [3] was 546.69%. The Activity [4] was “Non-Toxic” and the TGDI at 42 mg/kg [5] was 1.34%.
